Test results taken from PMC3488162 (The Journal of investigative dermatology, 2012).
Entries after “also recorded” stand apart in the source; their conditions may differ. Blank lines part the entries; values can stand above or below the molecule they belong to.

Assays:
Sap = conditions: ref Korting et al., 1999; cited from earlier work
C. albicans cells = format: cell-based, Candida albicans; conditions: external (5 μg/ml) and endogenous peptide; oral RHE, 12 h; immunofluorescence
Outline: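 Oral RHE infected with 2×10^6 C. albicans SC5314 in TSB/10 mM sodium phosphate, pH 7.2, with or without 5 μg/ml peptide, for 12 h. Tissue cryofixed; 5-μm sections fixed in PLP, blocked with donkey serum. Stained with affinity-purified rabbit anti-peptide antibody (1:50) and human anti-C. albicans serum (1:60), then Dylight 549/Cy5 secondaries and YOPRO nuclear stain. Confocal imaging at ×400 and ×250.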

E. coli BL21 = assay: Broth microdilution, E. coli BL21; format: cell-based; conditions: data not shown
[1] = test system: RHE (TR146) infected with C. albicans SC5314; assay: Histology of reconstituted human oral epithelium; format: cell-based; conditions: 125 μg/ml, 18 h after infection with C. albicans SC5314
Outline: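 Multilayer oral RHE infected with 2×10^6 C. albicans SC5314 in 3 g/l TSB/10 mM sodium phosphate, pH 7.2. Test compound at 5–125 μg/ml or none, for 12 and 18 h at 37 °C in 5% CO2 with 100% humidity. Light microscopy scored on 50 sections from five sites per epithelium.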

[2] = test system: TLR4 mRNA expression of epithelial cells; assay: Epithelial TLR4 mRNA expression; format: cell-based, human; conditions: 5 μg/ml, 12 h, n = 6
Outline: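 Epithelial cells infected or not with C. albicans SC5314, with or without 5 μg/ml test compound, for 12 h. Total RNA extracted; cDNA made from 1 μg RNA with SuperScript III. qPCR run in duplicate using mean Ct, normalised to a housekeeping gene. Data are means±SD of duplicate assays from three experiments; 2-tailed paired t test, n = 6.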

P. aeruginosa PAO = assay: Broth microdilution, P. aeruginosa PAO; format: cell-based; conditions: data not shown
C. albicans [3] = assay: Flow cytometric antimicrobial killing assay; format: cell-based, Candida albicans; conditions: for depolarized fungal cells in a population: 1:6 diluted Schaedler broth, DiBAC4(3), flow cytometry, means of one representative experiment in triplicate; for antifungal activity compared between hGAPDH (2-32), LL-37 and hBD-3: 10 μg/ml each
Outline: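 Candida albicans (strains 143, 277, 526 and SC5314; 1.5×10^6 cells) incubated at 37°C in 1:6-diluted Schaedler broth with test peptide or reference antimicrobial peptides at 10 μg/ml, dissolved in 0.01% acetic acid. Solvent-only controls. After 90 min, DiBAC4(3) membrane-potential dye added for 10 min; cells pelleted and resuspended in PBS. Percentage of depolarized cells counted by flow cytometry, 10,000 events per sample.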

[4] = test system: P. aeruginosa clinical isolate; assay: Broth microdilution, P. aeruginosa clinical isolate; format: cell-based; conditions: data not shown
C. albicans SC5314 = assay: Electron microscopy of C. albicans; format: cell-based, Candida albicans; conditions: 125 μg/ml, 24 h, 37 °C
Outline: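 About 10^6 SC5314 cells/ml held with 125 μg/ml test compound for 24 h at 37 °C, beside an untreated control. Pellets fixed in 2.5% glutaraldehyde/2% formaldehyde (0.05 M phosphate, pH 7.3), post-fixed in 1% OsO4 and embedded in glycid ether. Sections of 20–30 nm stained with uranyl acetate and viewed by transmission EM.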

C. albicans [5] = assay: Radial diffusion test, C. albicans; format: cell-based, Candida albicans; conditions: different media
C. albicans [6] = assay: Broth microdilution, C. albicans; format: cell-based, Candida albicans; conditions: data not shown
TR146 epithelial cells = assay: LDH release by uninfected epithelial cells; format: cell-based, human
Outline: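 TR146 buccal cells grown in DMEM with 10% FCS at 37°C, 5% CO2. Tests run in antibiotic-free medium with 5, 10, 50, 100 or 125 μg/ml test compound for 12 and 24 h. Damage read as LDH release. Standard LDH samples spiked with 5 and 125 μg/ml test compound checked for assay interference.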

E. coli = assay: Flow cytometric antimicrobial killing assay; format: cell-based, E. coli ATCC 25922; conditions: 90 min, 37°C
Outline: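 E. coli ATCC 25922 (1.5×10^6 cells) in 1:6 diluted Schaedler broth at 37°C. Peptides dissolved in 0.01% acetic acid and added at 10 μg/ml; solvent served as viability control. After 90 min, DiBAC4(3) added for 10 min, cells spun and resuspended in PBS. Percentage of depolarised cells counted by flow cytometry over 10 000 events. One representative experiment run in triplicate.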

[7] = test system: GM-CSF secretion of epithelial cells; assay: GM-CSF secretion by epithelial cells; format: cell-based, human; conditions: uninfected epithelial cells; 5 μg/ml; 12 h; n = 6
Outline: (§1)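 Epithelial cells infected or not with C. albicans SC5314, with or without 5 μg/ml test compound, for 12 h. Cytokine in culture supernatants measured by DuoSet sandwich ELISA. Data are means±SD of duplicate assays from three experiments; 2-tailed paired t test, n = 6.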

[8] = test system: IL-8 secretion of epithelial cells; assay: IL-8 secretion by epithelial cells; format: cell-based, human; conditions: 5 μg/ml, 12 h, n = 6
Outline: as §1

Sap2p = Sap2p (Candida albicans, UniProt P0CS83); assay: Sap inhibition assay, Sap2; format: biochemical, C. albicans; conditions: as stated in abstract
Sequence of Sap2p (P0CS83 57-398): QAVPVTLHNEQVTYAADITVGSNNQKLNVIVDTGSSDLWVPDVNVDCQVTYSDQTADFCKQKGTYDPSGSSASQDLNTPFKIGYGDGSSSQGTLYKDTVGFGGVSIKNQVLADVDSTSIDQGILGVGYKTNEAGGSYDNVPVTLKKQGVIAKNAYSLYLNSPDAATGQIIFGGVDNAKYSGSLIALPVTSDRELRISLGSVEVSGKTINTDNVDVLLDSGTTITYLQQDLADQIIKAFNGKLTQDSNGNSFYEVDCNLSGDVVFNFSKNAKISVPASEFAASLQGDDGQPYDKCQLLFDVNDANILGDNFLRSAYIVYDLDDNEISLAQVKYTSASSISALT

C. albicans [9] = assay: Annexin V-FITC / propidium iodide staining, apoptotic and necrotic marker; format: cell-based, Candida albicans
Sap1p = Sap1p (Candida albicans, UniProt P0CY27); conditions: as stated in abstract
Sequence of Sap1p (P0CY27 51-391): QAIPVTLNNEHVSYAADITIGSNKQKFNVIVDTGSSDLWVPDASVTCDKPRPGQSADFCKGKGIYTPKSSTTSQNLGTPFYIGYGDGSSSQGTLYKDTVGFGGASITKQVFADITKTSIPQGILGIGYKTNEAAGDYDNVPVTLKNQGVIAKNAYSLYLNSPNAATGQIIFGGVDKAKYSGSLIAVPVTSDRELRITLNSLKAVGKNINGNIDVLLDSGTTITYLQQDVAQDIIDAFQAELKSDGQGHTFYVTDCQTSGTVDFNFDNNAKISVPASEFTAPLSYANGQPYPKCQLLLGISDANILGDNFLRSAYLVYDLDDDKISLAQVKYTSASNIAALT

GAPDH = conditions: ref Mookherjee et al., 2009; cited from earlier work
C. albicans [10] = conditions: ref Wu et al., 1999, cited from earlier work
Sap2 = conditions: ref Wu et al., 1999, cited from earlier work
[11] = epithelial cells infected with C. albicans SC5314

Molecule: CC(C)(C)NC(=O)[C@@H]1CN(Cc2cccnc2)CCN1C[C@@H](O)C[C@@H](Cc1ccccc1)C(=O)N[C@H]1c2ccccc2C[C@H]1O [indinavir]
inhibition of Sap activity (Sap): inhibit Sap activity

Molecule: CC(C)(C)NC(=O)[C@@H]1C[C@@H]2CCCC[C@@H]2CN1C[C@@H](O)[C@H](Cc1ccccc1)NC(=O)[C@H](CC(N)=O)NC(=O)c1ccc2ccccc2n1 [saquinavir]
inhibition of Sap activity (Sap): inhibit Sap activity

growth inhibition (MIC 100%) (E. coli BL21): micromolar concentrations
growth inhibition (MIC 100%) (P. aeruginosa PAO): micromolar concentrations
growth inhibition (MIC 100%) [4]: micromolar concentrations
growth inhibition (MIC 100%) (C. albicans [6]): micromolar concentrations
ED50, inhibition of Sap activity (Sap2p): 200 µg/mL
ED50, inhibition of Sap activity (Sap1p): 160 µg/mL
Molecule: GKVKVGVNGFGRIGRLVTRAAFNSGKVDIVA [hGAPDH (2-32)]
affinity to C. albicans cells (C. albicans cells): strong affinity
internalization by fungal cells (C. albicans cells): internalization by the fungal cells
morphological alterations of infected RHE [1]: far less marked morphological alterations
number of yeast cells on the mucosal surface [1]: decreased
spongiosis and invasion of keratinocytes by yeast cells [1]: inhibited
edema in infected RHE ([1]; uppermost keratinocyte layers): mild edema
TLR4 expression [2, 11]: increased
TLR4 mRNA expression ([2]; uninfected epithelial cells, vs PBS treated controls): increased
dose dependence of antifungal effect (C. albicans [3]; C. albicans SC5314, 5, 10, 50, 100 and 125 μg/ml, 90 min): dose dependent
effectiveness in killing assay (C. albicans [3]; C. albicans, 5 μg/ml): not very effective
depolarized fungal cells in a population (C. albicans [3]; C. albicans, 10 µg/ml (3.1 µM), 90 min, 37°C): 45%
antifungal activity compared between hGAPDH (2-32), LL-37 and hBD-3 (C. albicans [3]; C. albicans, 90 min, 37°C): not significantly different
depolarized fungal cells in a population (C. albicans [3]; C. albicans, 100 µg/ml, 90 min, 37°C): 90%
depolarizing of the fungi in a population (C. albicans [3]; two of the four tested C. albicans strains, 10 μg/ml, 90 min, 37°C): approximately 50%
sensitivity of C. albicans strains (C. albicans [3]; two other of the four tested C. albicans strains, 10 μg/ml, 90 min, 37°C): slightly lower sensitivity
ultrastructural changes of C. albicans morphology (C. albicans SC5314): distinct changes of the cell wall, plasma membrane and the cytoplasm; also recorded: enlargement of the fungal cytoplasmic vacuoles, disorganization of the internal organelles and the appearance of yeasts with an empty cytoplasm resembling necrotic ghost cells
antifungal activity (C. albicans [5]): antifungal activity was also demonstrated
toxic mucosal effects (TR146 epithelial cells; low concentrations): without any toxic mucosal effects
toxicity on mammalian cells (TR146 epithelial cells; uninfected epithelial cells, LDH release): low toxicity
antibacterial activity compared with LL-37 and hBD-3 (E. coli; 10 μg/ml each): less active against E. coli
antibacterial activity (E. coli; 10 μg/ml, 1:6 diluted Schaedler broth): potent antibacterial activity
GM-CSF secretion [7]: increased secretion
IL-8 secretion [8, 11]: even increased
IL-8 secretion ([8]; uninfected epithelial cells): increased secretion
protoplasts with peripheral annexin V-FITC fluorescence (apoptosis) (C. albicans [9]; 5 μg/ml, 1 h, 37°, 300 fungal cells): 31%
cellular changes after longer treatment or higher doses (C. albicans [9]; treated for longer time with 5 μg/ml or at higher doses): cellular changes characteristic of necrosis

Molecule: LL-37: antimicrobial peptide LL-37 (Innovagen, Lund, Sweden); human cathelicidin (LLGDFFRKSKEKIGKEFKRIVQRIKDFLRNLVPRTES; Antibacterial peptide LL-37; UniProt P49913 134-170, looked up)
GAPDH as mononuclear cell receptor (GAPDH): GAPDH is relevant for the functioning

Molecule: hBD-3: antimicrobial peptide hBD-3 (Peptide Institute, Osaka, Japan) (GIINTLQKYYCRVRGGRCAVLSCLPKEEQIGKCSTRGRKCCRRKK; UniProt P81534 23-67, looked up) [reference compound]
antifungal activity compared between hGAPDH (2-32), LL-37 and hBD-3 (C. albicans [3]; C. albicans, 90 min, 37°C): not significantly different

Molecule: lysozyme: antimicrobial protein ubiquitous in human mucosal secretions such as saliva
killing of C. albicans (C. albicans [10]; higher concentrations): killing the organism
growth of C. albicans (C. albicans [10]): inhibited the growth
production of Sap (Sap2; lower concentrations): decreasing the production
secretion of the isoenzyme Sap2 (Sap2): decreased
